Source: ChEMBL document CHEMBL1914351, “Design, synthesis and biological evaluation of 3-substituted 2,5-dimethyl-N-(3-(1H-tetrazol-5-yl)phenyl)pyrroles as novel potential HIV-1 gp41 inhibitors” (Bioorg Med Chem, 2011)

Legend:
[1] = Inhibition of HIV1 gp41 assessed as gp41-six-helix bundle formation after 30 mins by sandwich ELISA; parameters: species or system Human immunodeficiency virus 1
Summary of the method: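 N36 peptide (2 µM) preincubated with graded compound concentrations at 37 °C for 30 min, then C34 (2 µM) added for another 30 min at 37 °C. Mixture captured on plates coated with anti-6-HB rabbit IgG (10 µg/mL); detected with mAb NC-1, biotinylated anti-mouse IgG, SA-HRP, TMB; A450. Percent inhibition calculated; triplicate.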

[2] = system: Human immunodeficiency virus 1; assay: Antiviral activity against HIV1 3B infected in human MT2 cells assessed as inhibition of p24 production after 4 days by ELISA; format: functional, organism-based
[3] = Cytotoxicity against human MT2 cells after 4 days using XTT assay; format: cell-based
Summary of the method: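 MT-2 cells (5×10^5/mL) mixed with equal volume of graded compound concentrations, 37 °C for 4 days; XTT (1 mg/mL) containing 0.02 µM PMS added, A450 read after 4 h. CC50 calculated by CalcuSyn; triplicate, mean ± SD.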

[4] = Selectivity index, ratio of CC50 for human MT2 cells to EC50 for HIV1 3B; format: toxicity, cell-based; details: read-out: Ratio CC50/EC50
Summary of the method: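 Ratio CC50/EC50, CC50 from XTT cytotoxicity in MT-2 cells over 4 days and EC50 from p24 inhibition in HIV-1 IIIB-infected MT-2 cells at day 4.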

[5] = Human immunodeficiency virus 1, 3B, MT2, 96 h, read-out: EC50

Row | IC50 ([1]; read-out: IC50) [µM] | EC50 [2, 5] [µM] | IC50 [1] | EC50 ([2]; mt2) | Structure (SMILES) | CC50 at 96 h [3] [µM] | selectivity ratio [4]
1 | – | – | Not Active | Not Active | Cc1cc(C=C(C#N)C#N)c(C)n1-c1cccc(-c2nnn[nH]2)c1 | > 400 | –
2 | 3.1 | 6 | – | – | COc1cccc(N2C(=O)/C(=C/c3cc(C)n(-c4cccc(-c5nnn[nH]5)c4)c3C)SC2=S)c1 | 40.6 | 6.8
3 | 7.7 | 6.3 | – | – | Cc1cc(/C=C2\SC(=S)N(c3cccc(O)c3)C2=O)c(C)n1-c1cccc(-c2nnn[nH]2)c1 | 35.6 | 5.7
4 | 3.2 | 23.9 | – | – | Cc1cc(/C=C2\SC(=S)N(c3cccc([N+](=O)[O-])c3)C2=O)c(C)n1-c1cccc(-c2nnn[nH]2)c1 | 77 | 3.2
5 | 2.7 | 13.1 | – | – | Cc1cc(/C=C2\SC(=S)N(c3ccc(C(F)(F)F)cc3)C2=O)c(C)n1-c1cccc(-c2nnn[nH]2)c1 | 27.1 | 2.1
6 | 20.6 | 25.7 | – | – | Cc1cc(/C=C2\SC(=S)N(c3ccc(O)cc3)C2=O)c(C)n1-c1cccc(-c2nnn[nH]2)c1 | 45.6 | 1.8
7 | 12.7 | 12.3 | – | – | Cc1cc(/C=C2\SC(=S)N(Cc3ccccc3)C2=O)c(C)n1-c1cccc(-c2nnn[nH]2)c1 | 150 | 12
8 | 22.6 | 51.6 | – | – | COc1ccc(N2C(=O)N/C(=C\c3cc(C)n(-c4cccc(-c5nnn[nH]5)c4)c3C)C2=O)cc1 | 101 | 2
9 | 25.6 | – | – | – | Cc1ccc(C)n1-c1cccc(-c2nnn[nH]2)c1 | – | 32

Further lines, the compound ahead of its results:

Row | Structure (SMILES) | IC50 ([1]; read-out: IC50) [µM] | EC50 [2, 5] [µM] | IC50 [1] | EC50 ([2]; mt2) | CC50 at 96 h [3] [µM] | selectivity ratio [4]
10 | COc1ccc(N2C(=O)/C(=C/c3cc(C)n(-c4cccc(-c5nnn[nH]5)c4)c3C)SC2=S)cc1 | 9.2 | 47.9 | – | – | 87 | 1.8
11 | Cc1cc(/C=C/[N+](=O)[O-])c(C)n1-c1cccc(-c2nnn[nH]2)c1 | – | 29.3 | Not Active | – | 78.8 | 2.7
12 | CCOC(=O)/C(C#N)=C/c1cc(C)n(-c2cccc(-c3nnn[nH]3)c2)c1C | – | 18 | Not Active | – | 76.8 | 4.3
13 | CCOC(=O)C(=Cc1cc(C)n(-c2cccc(-c3nnn[nH]3)c2)c1C)C(=O)OCC | 12.1 | 17.2 | – | – | 77.4 | 4.5
14 | Cc1cc(/C=C2\SC(=S)N(c3ccccc3)C2=O)c(C)n1-c1cccc(-c2nnn[nH]2)c1 | 4.4 | 3.2 | – | – | 61 | 19
15 | Cc1cc(/C=C2\SC(=S)N(c3cccc(C(F)(F)F)c3)C2=O)c(C)n1-c1cccc(-c2nnn[nH]2)c1 | – | 6.8 | Not Active | – | 15.8 | 2.3
16 | Cc1cc(/C=C2\SC(=S)N(c3cccc(Br)c3)C2=O)c(C)n1-c1cccc(-c2nnn[nH]2)c1 | – | 9.8 | Not Active | – | 22.6 | 2.3
17 | Cc1cc(/C=C2\SC(=S)N(c3ccc(Br)cc3)C2=O)c(C)n1-c1cccc(-c2nnn[nH]2)c1 | 4.6 | 2.2 | – | – | 46.8 | 21
18 | Cc1cc(/C=C2\SC(=S)N(CCc3ccccc3)C2=O)c(C)n1-c1cccc(-c2nnn[nH]2)c1 | 28.1 | 4.1 | – | – | 45.7 | 11
19 | Cc1cc(/C=C2\NC(=O)N(c3cccc(C(F)(F)F)c3)C2=O)c(C)n1-c1cccc(-c2nnn[nH]2)c1 | 41.6 | 48.9 | – | – | 76.5 | 1.6
20 | O=C(O)c1cc(-n2cccc2)ccc1Cl | 58.7 | – | – | – | – | –
